Consider three molecules from ChEMBL document CHEMBL1129988, “4-substituted cubylcarbinylamines: a new class of mechanism-based monoamine oxidase B inactivators” (J Med Chem, 1997).

In assay [1] the target is T1, Amine oxidase [flavin-containing] B (Bos taurus, UniProt P56560).
T1 sequence (P56560 whole entry): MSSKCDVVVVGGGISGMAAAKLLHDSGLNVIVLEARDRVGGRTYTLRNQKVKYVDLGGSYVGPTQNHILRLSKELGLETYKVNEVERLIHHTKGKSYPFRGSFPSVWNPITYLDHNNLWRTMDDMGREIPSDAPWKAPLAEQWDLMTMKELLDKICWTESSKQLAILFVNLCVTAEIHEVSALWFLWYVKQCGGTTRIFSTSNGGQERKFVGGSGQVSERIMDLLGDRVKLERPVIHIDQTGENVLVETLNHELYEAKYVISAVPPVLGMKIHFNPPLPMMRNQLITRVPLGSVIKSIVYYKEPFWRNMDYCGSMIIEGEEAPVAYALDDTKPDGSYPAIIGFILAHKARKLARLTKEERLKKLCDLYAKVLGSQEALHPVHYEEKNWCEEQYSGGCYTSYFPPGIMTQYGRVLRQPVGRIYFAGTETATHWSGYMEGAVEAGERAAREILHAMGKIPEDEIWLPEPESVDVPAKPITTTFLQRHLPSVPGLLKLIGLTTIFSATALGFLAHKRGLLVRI
In words: Inhibition constant was evaluated against mitochondrial Monoamine oxidase B. In short, it runs like this: (§1)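 MAO B (20 μL of 2.6 mg/mL) was added to the amine hydrochloride at various concentrations, in 100 mM Tris pH 9.0 with 4% v/v DMSO. The mixture was incubated at 25 °C. At intervals an aliquot was diluted 1:50 into 1.0 mM benzylamine in the same buffer, and activity was read as the change in absorbance at 250 nm. Activity is expressed relative to a no-inactivator DMSO control. K_I and k_inact were derived by the Kitz–Wilson method.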

The target of assay [2] is T1, Amine oxidase [flavin-containing] B. In words: Inactivation constant was determined against mitochondrial Monoamine oxidase B. In short, it runs like this:
as §1

Assay [3] shares this target. In words: K inact/KI against Monoamine oxidase B. The essentials: as §1

Structures are written as SMILES.

In the case of `NCC12C3C4C5C3C1C5C42` (centres undefined), the affinity in assay [1] corresponds to a Ki of 170 µM. Also, the maximal inactivation rate constant (kinact) in assay [2] was 0.00055 s⁻¹. In assay [3], the kinact/KI is 3.17 M⁻¹ s⁻¹.

As for `NCC12C3C4C1C1C2C3C41C1CC1` (centres undefined), in assay [1], the affinity, expressed as Ki, was 260 µM. Also, the kinact in assay [2] was 0.00467 s⁻¹. The kinact/KI in assay [3] is 18.3 M⁻¹ s⁻¹.

The molecule `NCC12C3C4C1C1C2C3C41c1ccccc1` (centres undefined) returned a Ki in assay [1] of 120 µM. Besides, in assay [2], the kinact was 0.0125 s⁻¹. Further, the kinact/KI in assay [3] is 105 M⁻¹ s⁻¹.

By Ki is commonly meant the equilibrium dissociation constant of an inhibitor or competing ligand from its target. A high value points to weaker binding. As usually defined, the kinact is the maximal first-order rate at which the target is inactivated. The kinact/KI is the second-order rate constant of inactivation.
